Measurements as given in ChEMBL document CHEMBL3351943, “Binding modes of reverse fosmidomycin analogs toward the antimalarial target IspC” (J Med Chem, 2014).

Legend:
[1] = tested on: Plasmodium falciparum; assay: Antimicrobial activity against chloroquine-sensitive Plasmodium falciparum 3D7 assessed as growth inhibition after 3 days by HRP2-based ELISA; assay type: functional, organism-based; conditions: 3D7, 72 h
How it was run: (§1)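 Parasite growth followed by ELISA for P. falciparum histidine-rich protein 2; values are the mean of two duplicate determinations.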

[2] = target: T1, 1-deoxy-D-xylulose 5-phosphate reductoisomerase (Escherichia coli K-12, UniProt P45568); assay: Inhibition of Escherichia coli M15 recombinant IspC using 1-deoxy-D-xylulose 5-phosphate as substrate by photometric analysis
T1 sequence (P45568 whole entry): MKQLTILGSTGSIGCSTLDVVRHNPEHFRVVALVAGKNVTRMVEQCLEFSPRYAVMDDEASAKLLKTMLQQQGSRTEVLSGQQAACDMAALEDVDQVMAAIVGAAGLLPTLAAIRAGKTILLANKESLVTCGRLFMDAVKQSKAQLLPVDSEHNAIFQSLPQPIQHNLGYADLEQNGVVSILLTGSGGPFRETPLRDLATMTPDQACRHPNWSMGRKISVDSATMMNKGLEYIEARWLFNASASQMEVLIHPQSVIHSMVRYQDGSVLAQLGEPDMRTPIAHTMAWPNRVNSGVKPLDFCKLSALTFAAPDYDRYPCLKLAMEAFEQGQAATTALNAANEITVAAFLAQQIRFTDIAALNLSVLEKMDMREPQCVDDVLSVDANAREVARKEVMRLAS
How it was run: (§2)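 Photometric enzyme assay run per an earlier method. IC50 was fitted by nonlinear regression from eight or more data points. Generally two or three independent determinations were made.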

[3] = Inhibition of Plasmodium falciparum IspC using 1-deoxy-D-xylulose 5-phosphate as substrate by photometric analysis; how it was run: as §2
[4] = tested on: Plasmodium falciparum; assay: Antimicrobial activity against chloroquine-resistant Plasmodium falciparum Dd2 assessed as growth inhibition after 3 days by HRP2-based ELISA; assay type: functional; conditions: Dd2, 72 h; how it was run: as §1
[5] = tested on: Plasmodium falciparum; assay: Antimicrobial activity against multidrug-resistant Plasmodium falciparum FCR3 assessed as growth inhibition after 3 days by HRP2-based ELISA; assay type: functional, organism-based; conditions: FCR3, 72 h; how it was run: as §1
[6] = target: T2, 1-deoxy-D-xylulose 5-phosphate reductoisomerase (Mycobacterium tuberculosis, UniProt P9WNS1); assay: Inhibition of Mycobacterium tuberculosis IspC using 1-deoxy-D-xylulose 5-phosphate as substrate by photometric analysis
T2 sequence (P9WNS1 whole entry): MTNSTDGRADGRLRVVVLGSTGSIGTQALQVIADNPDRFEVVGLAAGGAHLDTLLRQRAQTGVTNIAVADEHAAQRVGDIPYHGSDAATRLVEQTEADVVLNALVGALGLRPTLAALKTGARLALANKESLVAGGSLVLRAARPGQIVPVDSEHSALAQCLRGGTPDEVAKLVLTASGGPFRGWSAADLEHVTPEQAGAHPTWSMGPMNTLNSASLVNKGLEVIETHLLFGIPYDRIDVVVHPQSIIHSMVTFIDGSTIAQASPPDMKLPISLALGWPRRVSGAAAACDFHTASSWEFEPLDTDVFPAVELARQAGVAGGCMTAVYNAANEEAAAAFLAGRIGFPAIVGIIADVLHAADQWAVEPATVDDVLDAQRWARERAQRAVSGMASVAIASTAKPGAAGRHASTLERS

Cc1ccc(C(CCC(=O)N(C)O)P(=O)(O)O)cc1 (stereo unspecified)
IC50 [1]: 0.21 µM | IC50 [2]: 0.29 µM | IC50 [3]: 0.01 µM | IC50 [4]: 0.25 µM | IC50 [5]: 0.38 µM

COc1ccc(C(CCC(=O)N(C)O)P(=O)(O)O)cc1 (stereo unspecified)
IC50 [1]: 0.1 µM | IC50 [2]: 0.07 µM | IC50 [3]: 0.02 µM | IC50 [4]: 0.3 µM | IC50 [6]: 2 µM | IC50 [5]: 0.57 µM

Cc1ccc(C(CCC(=O)NO)P(=O)(O)O)cc1 (stereo unspecified)
IC50 [1]: 2.6 µM | IC50 [2]: 0.7 µM | IC50 [3]: 0.19 µM | IC50 [4]: 2.8 µM | IC50 [6]: 11 µM

COc1ccc(C(CCC(=O)NO)P(=O)(O)O)cc1 (stereo unspecified)
IC50 [1]: 1.7 µM | IC50 [2]: 0.14 µM | IC50 [3]: 0.08 µM | IC50 [4]: 3.6 µM | IC50 [6]: 15 µM

COc1ccc(C(CCC(=O)N(C)O)P(=O)(O)O)cc1OC (stereo unspecified)
IC50 [1]: 0.29 µM | IC50 [2]: 0.32 µM | IC50 [3]: 0.06 µM | IC50 [4]: 1.2 µM | IC50 [6]: 29 µM

COc1ccc(C(CCC(=O)NO)P(=O)(O)O)cc1OC (stereo unspecified)
IC50 [1]: 6.8 µM | IC50 [2]: 1.5 µM | IC50 [3]: 0.13 µM | IC50 [4]: 8.1 µM | IC50 [6]: 163 µM

COc1ccc(C(OCC(=O)N(C)O)P(=O)(O)O)cc1 (stereo unspecified)
IC50 [1]: 0.31 µM | IC50 [2]: 0.45 µM | IC50 [3]: 0.05 µM | IC50 [4]: 1.1 µM | IC50 [6]: 2.8 µM | IC50 [5]: 0.41 µM

COc1ccc(C(OCC(=O)NO)P(=O)(O)O)cc1 (stereo unspecified)
IC50 [1]: > 50 µM | IC50 [2]: 17 µM | IC50 [3]: 2.2 µM | IC50 [6]: 352 µM

CN(O)C(=O)CCCC(c1ccccc1)P(=O)(O)O (stereo unspecified)
IC50 [1]: > 50 µM | IC50 [2]: 4.3 µM | IC50 [3]: 2.1 µM | IC50 [6]: 429 µM

CN(O)C(=O)CCC(NC(=O)c1ccccc1)P(=O)(O)O (stereo unspecified)
IC50 [1]: > 50 µM | IC50 [2]: 11 µM | IC50 [3]: 9.1 µM | IC50 [6]: 238 µM

O=C(CCC(NC(=O)c1ccccc1)P(=O)(O)O)NO (stereo unspecified)
IC50 [1]: > 50 µM | IC50 [2]: 741 µM | IC50 [3]: > 1000 µM | IC50 [6]: > 1000 µM

O=C(CCC(c1ccccc1)P(=O)(O)O)Nc1ccccc1O (stereo unspecified)
IC50 [1]: > 50 µM | IC50 [2]: > 500 µM | IC50 [3]: > 300 µM | IC50 [6]: > 500 µM

O=P(O)(O)CCC(c1cccc2ccccc12)P(=O)(O)O (stereo unspecified)
IC50 [1]: > 50 µM | IC50 [2]: > 500 µM | IC50 [3]: > 300 µM | IC50 [6]: > 500 µM
